pEC50, pKd: −log10 of the molar value. Calls of active or inactive are those of the source. The rule behind the calls is not given here.
Experiments:
K562 = experiment: Cytotoxicity against human K562 cells assessed as cell survival measured after 72 hrs by MTT assay; type: cell-based; settings: K562, 72 h
Summary of the method: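 MTT viability assay: 10^4 cells/well seeded and held overnight at 37 C, 5% CO2 (K562 in IMDM with 10% FCS). Serially diluted compounds added for 72 h of exposure. MTT added at 0.3 mg/ml final for 4 h at 37 C. Formazan dissolved in 10% SDS/0.01 N HCl, absorbance read at 560/690 nm. EC50 from concentration–response plot.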

Bcl-2-like protein 1 [1] = biological target: T1, Bcl-2-like protein 1 (Homo sapiens, UniProt Q07817); experiment: Binding affinity to Bcl-XL (unknown origin) using puma peptide by surface plasmon resonance-based competition assay; settings: dose 1.0 µM
Summary of the method: (§1)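 SPR competition on a streptavidin chip carrying 2800 RU biotinylated ligand. Flowed 0.5 µM Bcl-XL alone or premixed with 1.0 µM native BH3 peptide: Bim 26mer or Puma 25mer. Binding responses compared.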

[2] = biological target: Apoptosis regulator Bcl-2 (Homo sapiens, UniProt P10415); experiment: Binding affinity to Bcl-2 (unknown origin) measured by surface plasmon resonance based […]
Summary of the method: (§2)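 Biotinylated ligand (2800 RU) immobilised on a streptavidin SPR chip. Bcl protein in HBS-EP running buffer injected at 0.5, 0.25, 0.125 and 0.062 µM. Association 120 s, dissociation 240 s, 30 µl/min, 25 C. Surface regenerated with a 5 s pulse of 10 mM NaOH. KD estimated by kinetic fitting.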

Bcl-2-like protein 1 [3] = biological target: T1, Bcl-2-like protein 1; experiment: Binding affinity to recombinant Bcl-XL (unknown origin) premixed with human HeLa cell lysate incubated for 1 hr by SDS PAGE Western blot based pull down assay; type: subcellular
Summary of the method: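 Streptavidin magnetic beads loaded with 100 µM biotinylated compound in PBS-T for 30 min, washed, then equilibrated in HBS-EP. His-tagged recombinant Bcl-XL (0.2 µM) spiked into 10 µg HeLa lysate and incubated with beads for 1 h with rotation. Three washes, heat elution in SDS buffer (95 C, 5 min), SDS-PAGE, anti-His western blot.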

Bcl-2-like protein 1 [4] = biological target: T1, Bcl-2-like protein 1; experiment: Competitive binding affinity to Bcl-XL (unknown origin) using ABT-199 by western blot based pull down assay
[5] = biological target: Induced myeloid leukemia cell differentiation protein Mcl-1 (Homo sapiens, UniProt Q07820); experiment: Binding affinity to Mcl-1 (unknown origin) measured by surface plasmon resonance based pull down assay; summary of the method: as §2
Bcl-2-like protein 1 [6] = biological target: T1, Bcl-2-like protein 1; experiment: Binding affinity to Bcl-XL (unknown origin) using Bim peptide by surface plasmon resonance-based competition assay; summary of the method: as §1
Bcl-2-like protein 1 [7] = biological target: T1, Bcl-2-like protein 1; experiment: Binding affinity to Bcl-xl (unknown origin) measured by surface plasmon resonance based pull down assay; summary of the method: as §2

T1 sequence (Q07817 whole entry): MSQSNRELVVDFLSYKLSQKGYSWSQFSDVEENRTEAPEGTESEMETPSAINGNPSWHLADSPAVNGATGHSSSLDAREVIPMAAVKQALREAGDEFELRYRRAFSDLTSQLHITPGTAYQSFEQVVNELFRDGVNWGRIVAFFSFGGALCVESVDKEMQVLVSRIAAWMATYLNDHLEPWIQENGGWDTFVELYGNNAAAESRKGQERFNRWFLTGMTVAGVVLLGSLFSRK
Chain of Induced myeloid leukemia cell differentiation protein Mcl-1 (Q07820 whole entry): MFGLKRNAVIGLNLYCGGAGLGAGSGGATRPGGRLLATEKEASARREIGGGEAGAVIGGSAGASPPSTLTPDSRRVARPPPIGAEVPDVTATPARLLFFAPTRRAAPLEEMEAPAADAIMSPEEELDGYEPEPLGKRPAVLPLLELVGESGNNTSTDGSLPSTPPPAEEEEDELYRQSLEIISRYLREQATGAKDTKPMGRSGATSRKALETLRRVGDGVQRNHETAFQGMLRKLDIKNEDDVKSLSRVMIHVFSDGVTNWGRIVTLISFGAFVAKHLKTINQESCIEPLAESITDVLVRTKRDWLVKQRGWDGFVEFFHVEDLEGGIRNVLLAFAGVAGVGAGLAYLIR
Chain of Apoptosis regulator Bcl-2 (P10415 whole entry): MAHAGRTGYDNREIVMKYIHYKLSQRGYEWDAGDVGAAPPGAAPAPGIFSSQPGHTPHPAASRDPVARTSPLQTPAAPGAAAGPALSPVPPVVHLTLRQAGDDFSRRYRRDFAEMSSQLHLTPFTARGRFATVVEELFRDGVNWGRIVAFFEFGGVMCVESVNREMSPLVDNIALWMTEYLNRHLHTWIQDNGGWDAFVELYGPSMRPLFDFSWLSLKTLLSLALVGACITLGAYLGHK

Activity (Bcl-2-like protein 1 [1]) | pKd [2] | Activity (Bcl-2-like protein 1 [3]) | Activity (Bcl-2-like protein 1 [4]) | pKd [5] | Activity (Bcl-2-like protein 1 [6]) | pKd (Bcl-2-like protein 1 [7]) | Compound | pEC50 (K562)
– | – | – | – | – | – | – | CC1(C)CCC(CN2CCN(c3ccc(C(=O)NS(=O)(=O)c4ccc(NCC5CCOCC5)c([N+](=O)[O-])c4)c(Oc4cnc5[nH]ccc5c4)c3)CC2)=C(c2ccc(Cl)cc2)C1 [VENETOCLAX] | 5.68
Active | 7.68 | Active | Active | 5.91 | Active | 7.02 | CC(C)C(NC1=NS(=O)(=O)c2ccccc21)C(=O)NCC(NC(=O)C1(NC(=O)COc2ccccc2-c2n[nH]c3ccc(Cl)cc23)CC1)C(=O)NC(=O)CCCCC[C@@H]1SC[C@@H]2NC(=O)N[C@@H]21 (some centres undefined) | 5.76
